# Assay results reported in ChEMBL document CHEMBL2146441, “2,6-Disubstituted imidazo[2,1-b][1,3,4]thiadiazoles: search for anticancer agents” (2012).
# Legend:
# Format in all cases: functional
# HOP-92 [1] = test: Cytotoxicity against human HOP92 cells assessed as cell growth at 10^-6 M after 48 hrs by SRB assay; conditions: HOP-92, 48 h, read-out: Activity
# 786-0 = test: Growth inhibition of human 786-0 cells after 48 hrs by SRB assay; conditions: 786-0, 48 h
# Summary of the method: (§1)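 Same 48 h NCI-60 five-dose SRB protocol. Adherent lines were fixed with cold TCA at 10% final; suspension lines such as CCRF-CEM were fixed with 16% final TCA. Stain was 0.4% SRB in 1% acetic acid for 10 min, solubilized in 10 mM Tris base and read at 515 nm. GI50 came from log concentration–growth curves, solving [(Ti−Tz)/(C−Tz)]×100 = 50.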
# COLO = test: Cytotoxicity against human COLO […] cells assessed as cell growth at 10^-6 M after 48 hrs by SRB assay; conditions: read-out: Activity
# Summary of the method: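 NCI-60 screen: lines kept in RPMI 1640 with 5% FBS, seeded at 5000–40,000 cells/well by doubling time, preincubated 24 h at 37 °C in 5% CO2. Time-zero plates TCA-fixed at drug addition. DMSO stocks diluted in medium, 48 h exposure. Fixation in cold TCA (final 10% adherent, 16% suspension), 0.4% SRB stain, solubilised in 10 mM Tris base, A515. Percent growth computed against control and time-zero.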
# HOP-92 [2] = test: Growth inhibition of human HOP92 cells after 48 hrs by SRB assay; conditions: HOP-92, 48 h; for CC50: read-out: LC50 (the source's name)
# Summary of the method: (§2)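 Adherent NCI-60 lines grown in RPMI 1640 with 5% FBS, seeded at 5000–40,000 cells/well, and preincubated 24 h at 37 °C, 5% CO2. Compound, stocked in DMSO, given either once at 10^-5 M or at five 10-fold dilutions for 48 h. Cells fixed with cold TCA (final 10%), stained with 0.4% SRB, and read at 515 nm. GI50 taken as 50% reduction in net protein increase versus time-zero and control plates.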
# NCI-H522 = test: Growth inhibition of human NCI-H522 cells after 48 hrs by SRB assay; conditions: NCI-H522, 48 h; for CC50: read-out: LC50 (the source's name); summary of the method: as §2
# MCF7 = test: Growth inhibition of human MCF7 cells after 48 hrs by SRB assay; conditions: MCF7, 48 h; summary of the method: as §2
# UO-31 = test: Cytotoxicity against human UO31 cells assessed as cell growth at 10^-5 M after 48 hrs by SRB assay; conditions: UO-31, 48 h, read-out: Activity
# [3] = Cytotoxicity against human NCI-ADR-RES cells assessed as cell growth at 10^-5 M after 48 hrs by SRB assay; conditions: read-out: Activity
# BT-549 = test: Growth inhibition of human BT549 cells after 48 hrs by SRB assay; conditions: BT-549, 48 h; for CC50: read-out: LC50 (the source's name); summary of the method: as §1
# [4] = Cytotoxicity against human […] cells assessed as cell growth at 10^-8 M after 48 hrs by SRB assay; conditions: 48 h, read-out: Activity
# SK-MEL-28 = test: Cytotoxicity against human SK-MEL-28 cells assessed as cell growth at 10^-6 M after 48 hrs by SRB assay; conditions: SK-MEL-28, 48 h, read-out: Activity
# SK-MEL-5 [5] = test: Growth inhibition of human SK-MEL-5 cells at 10^-5 M after 48 hrs by SRB assay; design: scale not given: the % may be the effect or the level left
# [6] = Cytotoxicity against human NCI-ADR-RES cells assessed as cell growth at 10^-4 M after 48 hrs by SRB assay; conditions: read-out: Activity
# NCI-H23 [7] = test: Growth inhibition of human NCI-H23 cells at 10^-4 M after 48 hrs by SRB assay; design: scale not given: the % may be the effect or the level left
# NCI-H23 [8] = test: Growth inhibition of human NCI-H23 cells at 10^-7 M after 48 hrs by SRB assay; design: scale not given: the % may be the effect or the level left
# SK-MEL-5 [9] = test: Growth inhibition of human SK-MEL-5 cells at 10^-6 M after 48 hrs by SRB assay; design: scale not given: the % may be the effect or the level left
# SK-MEL-5 [10] = test: Growth inhibition of human SK-MEL-5 cells at 10^-7 M after 48 hrs by SRB assay; design: scale not given: the % may be the effect or the level left
# A549 = test: Cytotoxicity against human A549 cells assessed as cell growth at 10^-4 M after 48 hrs by SRB assay; conditions: A549, 48 h, read-out: Activity
# SK-MEL-5 [11] = test: Growth inhibition of human SK-MEL-5 cells at 10^-4 M after 48 hrs by SRB assay; design: scale not given: the % may be the effect or the level left
# SK-MEL-5 [12] = test: Growth inhibition of human SK-MEL-5 cells after 48 hrs by SRB assay; conditions: SK-MEL-5, 48 h, read-out: LC50 (the source's name); summary of the method: as §2
# NCI-H23 [13] = test: Growth inhibition of human NCI-H23 cells at 10^-8 M after 48 hrs by SRB assay; design: scale not given: the % may be the effect or the level left
# NCI-H23 [14] = test: Growth inhibition of human NCI-H23 cells at 10^-6 M after 48 hrs by SRB assay; design: scale not given: the % may be the effect or the level left
# NCI-H23 [15] = test: Growth inhibition of human NCI-H23 cells at 10^-5 M after 48 hrs by SRB assay; design: scale not given: the % may be the effect or the level left
# NCI-H23 [16] = test: Growth inhibition of human NCI-H23 cells after 48 hrs by SRB assay; conditions: NCI-H23, 48 h; summary of the method: as §2
# SK-MEL-5 [17] = test: Growth inhibition of human SK-MEL-5 cells at 10^-8 M after 48 hrs by SRB assay; design: scale not given: the % may be the effect or the level left
SMILES,GI50 (786-0),TGI (786-0),growth at 1 µM (COLO),GI50 (HOP-92 [2]),TGI (HOP-92 [2]),CC50 (HOP-92 [2]),GI50 (NCI-H522),TGI (NCI-H522),CC50 (NCI-H522),GI50 (MCF7),LC50 (50% cell kill) (MCF7),TGI (MCF7),growth at 10 µM [3],GI50 (BT-549),TGI (BT-549),CC50 (BT-549),growth at 0.01 µM [4],growth at 1 µM (SK-MEL-28),also measured
COc1ccc(-c2nn3cc(-c4ccc(O)cc4O)nc3s2)cc1,1.72 µM,3.43 µM,100%,0.231 µM,2.68 µM,> 100 µM,1.88 µM,11.2 µM,> 100 µM,1.98 µM,> 100 µM,21.6 µM,15%,2.36 µM,28.1 µM,> 100 µM,100%,73%,growth at 1 µM (HOP-92 [1]): 25%; growth at 10 µM (UO-31): -46%
COc1ccc(-c2nn3cc(-c4cccc(N)c4)nc3s2)cc1,4.7 µM,15.9 µM,94%,0.114 µM,0.989 µM,87.2 µM,1.63 µM,14 µM,51.1 µM,2.2 µM,> 100 µM,20.3 µM,31%,3.88 µM,30.8 µM,> 100 µM,96%,80%,Activity (SK-MEL-5 [5]): 1%; growth at 100 µM [6]: -11%; Activity (NCI-H23 [7]): 2%; LC50 (786-0): 42.9 µM; Activity (NCI-H23 [8]): 89%; Activity (SK-MEL-5 [9]): 75%; Activity (SK-MEL-5 [10]): 91%; growth at 100 µM (A549): -46%; Activity (SK-MEL-5 [11]): -96%; CC50 (SK-MEL-5 [12]): 3.32 µM; Activity (NCI-H23 [13]): 92%; Activity (NCI-H23 [14]): 84%; Activity (NCI-H23 [15]): 35%; GI50 (NCI-H23 [16]): 4.9 µM; TGI (NCI-H23 [16]): > 100 µM; CC50 (NCI-H23 [16]; read-out: LC50 (the source's name)): > 100 µM; Activity (SK-MEL-5 [17]): 91%
